Our source for the IC50 and GI50 values is ChEMBL document CHEMBL1153707 (Eur J Med Chem, 2010).

Structures are written as SMILES.

Experiment [1] deals with Cyclin-dependent kinase 5/CDK5 activator 1 (Homo sapiens, UniProt Q00535). The experiment is described as follows: Inhibition of human CDK5/p25. Type of experiment: protein-complex assay. A digest of the protocol:
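CDK5/p25 kinase activity measured with 15 ATP and histone H1 as protein substrate; IC50 derived from dose-response curves.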

The target of experiment [2] is Casein kinase I isoform alpha/subunit beta (Homo sapiens, UniProt P48729+P67870). The experiment is described as follows: Inhibition of human CK1-alpha/CK2beta. Type of experiment: protein-complex assay.
Chain of Casein kinase I isoform alpha/subunit beta (P67870 whole entry, canonical isoform): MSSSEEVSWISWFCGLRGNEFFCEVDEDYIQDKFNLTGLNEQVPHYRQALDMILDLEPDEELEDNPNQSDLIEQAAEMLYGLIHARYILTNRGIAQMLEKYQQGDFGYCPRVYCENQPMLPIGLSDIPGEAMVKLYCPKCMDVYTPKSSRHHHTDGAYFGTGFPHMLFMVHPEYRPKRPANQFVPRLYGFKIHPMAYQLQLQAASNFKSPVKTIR
Chain of Casein kinase I isoform alpha/subunit beta (P48729 whole entry, canonical isoform): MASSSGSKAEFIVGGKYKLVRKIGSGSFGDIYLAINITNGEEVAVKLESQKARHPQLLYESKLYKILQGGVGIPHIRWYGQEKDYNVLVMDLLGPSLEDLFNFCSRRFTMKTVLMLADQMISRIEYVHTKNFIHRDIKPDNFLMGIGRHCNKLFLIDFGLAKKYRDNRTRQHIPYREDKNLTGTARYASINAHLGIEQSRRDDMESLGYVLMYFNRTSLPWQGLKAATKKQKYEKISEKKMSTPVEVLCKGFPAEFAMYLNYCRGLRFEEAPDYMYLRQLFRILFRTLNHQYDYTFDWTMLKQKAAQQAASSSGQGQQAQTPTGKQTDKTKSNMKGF
Experiment [3] concerns the target Glycogen synthase kinase-3 (Homo sapiens, UniProt P49840+P49841). The experiment is described as follows: Inhibition of human GSK3alpha/ GSK3-beta. Type of experiment: protein assay.
In the next experiment the test system is SF-268. The experiment is described as follows: Cytotoxicity against human SF268 cells. In kind it is functional.

Chain of Cyclin-dependent kinase 5/CDK5 activator 1 (Q00535 whole entry): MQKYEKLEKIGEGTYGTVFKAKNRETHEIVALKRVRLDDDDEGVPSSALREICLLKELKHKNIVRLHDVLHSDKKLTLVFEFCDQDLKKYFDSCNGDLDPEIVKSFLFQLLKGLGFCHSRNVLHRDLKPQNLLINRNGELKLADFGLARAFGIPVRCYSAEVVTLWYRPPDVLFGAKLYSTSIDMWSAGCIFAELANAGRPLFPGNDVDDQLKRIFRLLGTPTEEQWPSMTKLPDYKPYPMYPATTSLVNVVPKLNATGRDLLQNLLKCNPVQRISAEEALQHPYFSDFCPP
Chain of Cyclin-dependent kinase 5/CDK5 activator 1 (Q15078 whole entry, further chain): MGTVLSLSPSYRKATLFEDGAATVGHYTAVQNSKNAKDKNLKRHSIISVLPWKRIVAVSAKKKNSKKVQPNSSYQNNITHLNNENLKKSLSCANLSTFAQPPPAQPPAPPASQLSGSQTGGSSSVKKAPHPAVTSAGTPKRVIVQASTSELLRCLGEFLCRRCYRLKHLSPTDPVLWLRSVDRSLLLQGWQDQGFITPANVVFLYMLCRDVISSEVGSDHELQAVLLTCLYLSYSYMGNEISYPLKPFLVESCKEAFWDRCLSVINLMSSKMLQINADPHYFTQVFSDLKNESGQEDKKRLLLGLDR

For orientation: IC50 means the midpoint of a concentration-inhibition curve. Read a low IC50 as greater potency in that assay. `CN1C(=O)/C(=C/c2ccc3c(c2)OCO3)N=C1NCCNCc1ccc(Cl)cc1`: the IC50 in experiment [1], in experiment [2] and in experiment [3] was greater than 100 µM in each case.

Regarding `CN1C(=O)/C(=C/c2ccc3c(c2)OCO3)N=C1NCC/N=C/c1ccc2c(c1)OCC2`, the figures for the IC50 in experiment [1], in experiment [2] and in experiment [3] were greater than 100 µM, greater than 100 µM and 15 µM, respectively.

`CN1C(=O)/C(=C/c2ccc3c(c2)OCO3)N=C1NCC/N=C/c1ccc(Cl)cc1`: the 50% inhibitory concentration (IC50) in experiment [1], in experiment [2] and in experiment [3] was greater than 100 µM each time.

As to `COc1cc(/C=N/CCNC2=N/C(=C\c3ccc4c(c3)OCO4)C(=O)N2C)cc(OC)c1OC`, the half-inhibitory concentration (IC50) in experiment [1], in experiment [2] and in experiment [3] was greater than 100 µM throughout.

As to `CN1C(=O)/C(=C/c2ccc3c(c2)OCO3)N=C1NCCNCc1ccc2c(c1)OCC2`, the concentration for half-maximal inhibition (IC50) in experiment [1] is greater than 100 µM; in experiment [2], greater than 100 µM; in experiment [3], greater than 10 µM.

As for `CN1C(=O)/C(=C/c2ccc3c(c2)OCO3)N=C1NCCNCc1ccc2c(c1)OCCO2`, the IC50 in experiment [1] was greater than 100 µM; in experiment [2] it was greater than 100 µM; in experiment [3] it was greater than 10 µM.

For `COc1ccc(CNCCNC2=N/C(=C\c3ccc4c(c3)OCO4)C(=O)N2C)cc1`, the concentration for half-maximal inhibition (IC50) in experiment [1] was greater than 100 µM; in experiment [2] it was greater than 100 µM; in experiment [3], greater than 10 µM.

`CN1C(=O)/C(=C/c2ccc3c(c2)OCO3)N=C1NCCNCc1ccc([N+](=O)[O-])cc1`: the IC50 in experiment [1], in experiment [2] and in experiment [3] was greater than 100 µM in each case.

Take `COc1cc(CNCCNC2=N/C(=C\c3ccc4c(c3)OCO4)C(=O)N2C)cc(OC)c1OC`: the concentration for half-maximal inhibition (IC50) in experiment [1], in experiment [2] and in experiment [3] was greater than 100 µM throughout.

With `CN1C(=O)/C(=C/c2ccc3c(c2)OCO3)N=C1NCCN.Cl`, the concentration for half-maximal inhibition (IC50) in experiment [1] is greater than 100 µM; in experiment [2], greater than 100 µM; in experiment [3], 1.4 µM.

`CN1C(=O)/C(=C/c2ccc3c(c2)OCO3)N=C1NCC/N=C/c1ccccc1`: the figures for the IC50 in experiment [1], in experiment [2] and in experiment [3] were greater than 100 µM, greater than 100 µM and 7 µM, respectively.

On to `CN1C(=O)/C(=C/c2ccc3c(c2)OCO3)N=C1NCC/N=C/c1ccc2c(c1)OCCO2`, for which the IC50 is greater than 100 µM in experiment [1], greater than 100 µM in experiment [2] and 38 µM in experiment [3].

Consider `COc1ccc(/C=N/CCNC2=N/C(=C\c3ccc4c(c3)OCO4)C(=O)N2C)cc1`, for which the IC50 in experiment [1] is greater than 100 µM; in experiment [2] it was greater than 100 µM; in experiment [3], 7.3 µM.

For `CN1C(=O)/C(=C/c2ccc3c(c2)OCO3)N=C1NCC/N=C/c1ccc([N+](=O)[O-])cc1`, the IC50 in experiment [1], in experiment [2] and in experiment [3] was greater than 100 µM each time.

Consider `CN1C(=O)/C(=C/c2ccc3c(c2)OCO3)N=C1NCC/N=C/c1ccc2c(c1)OCO2`, for which the half-inhibitory concentration (IC50) is greater than 100 µM in experiment [1], greater than 100 µM in experiment [2] and 0.86 µM in experiment [3].

`CN1C(=O)/C(=C/c2ccc3c(c2)OCO3)N=C1NCCNCc1ccccc1`: the values for the half-maximal inhibitory concentration (IC50) in experiment [1], in experiment [2] and in experiment [3] were greater than 100 µM, greater than 100 µM and greater than 10 µM, respectively.

For `CN1C(=O)/C(=C/c2ccc3c(c2)OCO3)N=C1NCCNCc1ccc2c(c1)OCO2`, the figures for the IC50 in experiment [1], in experiment [2] and in experiment [3] were greater than 100 µM, greater than 100 µM and greater than 10 µM, respectively.

Turning to `CN1C(=O)/C(=C/c2ccc3c(c2)OCO3)N=C1N` [LEUCETTAMINE B], the concentration for half-maximal inhibition (IC50) in experiment [2] was greater than 100 µM; in experiment [3] it was 15 µM.

Usually GI50 stands for the concentration that inhibits growth by half. Read a high GI50 as less potent growth inhibition. Compound `COc1cc(/C=C2\N=C(N)NC2=O)ccc1O` [POLYANDROCARPAMINE A] displayed a GI50 in the experiment on SF-268 of 65 µM.
